Measured values as given in ChEMBL document CHEMBL1152833, “Synthesis of some novel N4-(naphtha[1,2-d]thiazol-2-yl)semicarbazides as potential anticonvulsants” (Eur J Med Chem, 2009).
Activity calls are given as the source filed them.

Assays:
Mus musculus [1] = assay: Antioxidant activity against PTZ-induced decrease in superoxide dismutase activity in Swiss albino mouse brain assessed as enzyme units per mg of protein causing 50% inhibition in NBT reduction rate at 100 mg/kg, ip administered 30 mins before PTZ challenge measured after 4 hrs; format: functional; conditions: route intraperitoneal
Summary of the method: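 Same mouse dosing: 100 mg/kg i.p. 30 min before PTZ 85 mg/kg, brains taken at 4 h. Total SOD was measured in the ethanol phase of an ethanol/chloroform (5:3) extract, as inhibition of NBT reduction by xanthine–xanthine oxidase. One unit gives 50% inhibition; activity is expressed per mg protein (Lowry). n=6, mean ± SEM.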

Mus musculus [2] = assay: Neurotoxicity in Swiss albino mouse at 300 mg/kg, ip after 4 hrs by rotarod test; format: toxicity, organism-based; design: dose 300 mg/kg, route intraperitoneal; conditions: in vivo
Summary of the method: (§1)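 Rotarod test in male Swiss albino mice (18–25 g) after i.p. dosing at 30, 100 and 300 mg/kg, read at 0.5 and 4 h. Mice falling within 30 s in a pre-check were excluded. Neurotoxicity was scored as the minimum dose at which half or more of the mice fell off the rod.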

Mus musculus [3] = assay: Anticonvulsant activity against maximal electroshock-induced seizures in Swiss albino mouse at 300 mg/kg, ip after 0.5 hrs by MES test; format: functional, organism-based; design: dose 300 mg/kg
Summary of the method: (§2)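 Male Swiss albino mice (18–25 g) received compound i.p. at 30, 100 and 300 mg/kg. MES seizures were induced after 0.5 and 4 h, with a drop of 0.9% saline placed in the eye before the electrodes went on. Protection meant abolition of the hind-limb tonic extensor component. The tabulated value is the minimum dose protecting half or more of the mice.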

Mus musculus [4] = assay: Anticonvulsant activity against maximal electroshock-induced seizures in Swiss albino mouse at 300 mg/kg, ip after 4 hrs by MES test; format: functional, organism-based; design: dose 300 mg/kg; summary of the method: as §2
Mus musculus [5] = assay: Anticonvulsant activity in ip dosed Swiss albino mouse assessed as minimum drug concentration required for inhibition of pentylenetetrazole-induced seizures in half or more of mouse after 0.5 hrs by scPTZ test; format: functional
Summary of the method: (§3)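 Male Swiss albino mice (18–25 g) were dosed i.p. at 30, 100 and 300 mg/kg, examined at 0.5 and 4 h. PTZ 85 mg/kg (CD97) was given and the animals were […]. Protection meant absence of any threshold convulsion, i.e. clonic spasm lasting at least 5 s. The value is the minimum dose active in half or more of the mice.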

Mus musculus [6] = assay: Anticonvulsant activity against pentylenetetrazole-induced seizures in Swiss albino mouse at 300 mg/kg, ip after 4 hrs by scPTZ test; format: functional, organism-based; design: dose 300 mg/kg; summary of the method: as §3
Mus musculus [7] = assay: Neurotoxicity in Swiss albino mouse at 300 mg/kg, ip after 0.5 hrs by rotarod test; format: toxicity, organism-based; design: dose 300 mg/kg, route intraperitoneal; conditions: in vivo
Summary of the method: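 Male Swiss albino mice (18-25 g) received the compound i.p. at 30, 100 or 300 mg/kg and were tested on the rotarod 0.5 and 4 h later. Mice were pre-checked, and any that fell off within 30 s were excluded. Neurotoxicity was scored as falling off the rod. The value is the minimum dose affecting half or more of the mice.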

Mus musculus [8] = assay: Antioxidant activity against PTZ-induced lipid peroxidation in Swiss albino mouse brain assessed as malondialdehyde content per mg of protein at 100 mg/kg, ip preincubated for 30 mins before PTZ challenge measured after 4 hrs by TBARS assay; format: functional; conditions: route intraperitoneal
Summary of the method: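 Mice were dosed 100 mg/kg i.p. 30 min before PTZ 85 mg/kg, and brains were homogenized after 4 h. For TBARS, homogenate supernatant was heated with SDS, acetic acid and 0.8% thiobarbituric acid at 95 °C for 1 h. The product was extracted into n-butanol/pyridine and read at 532 nm. Results are pmol MDA/mg protein, n=6, mean ± SEM.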

Mus musculus [9] = assay: Toxicity to Swiss albino mouse assessed as mortality following tonic extension at 300 mg/kg, ip after 0.5 hrs; format: organism-based; design: dose 300 mg/kg, route intraperitoneal; conditions: in vivo
Mus musculus [10] = assay: Anticonvulsant activity in ip dosed Swiss albino mouse assessed as minimum drug concentration required for inhibition of maximal electroshock-induced seizure in half or more of mouse after 0.5 hrs by MES test; format: functional; summary of the method: as §2
Mus musculus [11] = assay: Anticonvulsant activity in ip dosed Swiss albino mouse assessed as minimum drug concentration required for inhibition of maximal electroshock-induced seizure in half or more of mouse after 4 hrs by MES test; format: functional; summary of the method: as §2
Mus musculus [12] = assay: Anticonvulsant activity in ip dosed Swiss albino mouse assessed as minimum drug concentration required for inhibition of pentylenetetrazole-induced seizures in half or more of mouse after 4 hrs by scPTZ test; format: functional; summary of the method: as §3
Mus musculus [13] = assay: Neurotoxicity in ip dosed Swiss albino mouse assessed as minimum drug concentration required for falling off the rotarod by half or more of mouse after 0.5 hrs by rotarod test; format: toxicity, organism-based; conditions: in vivo; summary of the method: as §1
Mus musculus [14] = assay: Neurotoxicity in ip dosed Swiss albino mouse assessed as minimum drug concentration required for falling off the rotarod by half or more of mouse after 4 hrs by rotarod test; format: toxicity, organism-based; conditions: in vivo; summary of the method: as §1
Mus musculus [15] = assay: Anticonvulsant activity against pentylenetetrazole-induced seizures in Swiss albino mouse at 300 mg/kg, ip after 0.5 hrs by scPTZ test; format: functional, organism-based; design: dose 300 mg/kg; summary of the method: as §3
Rattus norvegicus [16] = assay: Anticonvulsant activity against pentylenetetrazole-induced seizures in Wistar albino rat at 50 mg/kg, po up to 2 hrs by scPTZ test; format: functional, organism-based; design: dose 50 mg/kg
Summary of the method: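 Male Wistar rats (100–125 g) were given compound orally at 50 mg/kg. They were challenged with scPTZ at 70 mg/kg at 0.25, 0.5, 1.0 and 2.0 h, and seizures were watched for. Protection meant absence of clonic spasm lasting at least 5 s. The score is the number of rats protected out of four.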

Rattus norvegicus [17] = assay: Neurotoxicity in Wistar albino rat at 50 mg/kg, po by rotarod test; format: toxicity, organism-based; design: dose 50 mg/kg, route oral; conditions: in vivo

Row | SMILES | Activity (Mus musculus [1]) | Activity (Mus musculus [2]) | Activity (Mus musculus [3]) | Activity (Mus musculus [4]) | Activity (Mus musculus [5]) [mg/kg] | Activity (Mus musculus [6]) | Activity (Mus musculus [7]) | Activity (Mus musculus [8]) [pmol] | Activity (Mus musculus [9]) | Activity (Mus musculus [10]) [mg/kg] | Activity (Mus musculus [11]) [mg/kg] | Activity (Mus musculus [12]) [mg/kg] | Activity (Mus musculus [13]) [mg/kg] | Activity (Mus musculus [14]) [mg/kg] | Activity (Mus musculus [15]) | Activity (Rattus norvegicus [16]) | Activity (Rattus norvegicus [17])
1 | CCCC(CCC)C(=O)O [VALPROIC ACID] | 65 | Non-toxic | inactive | inactive | 300 | inactive | Non-toxic | 216 | – | – | – | – | – | – | – | – | –
2 | C1CCc2nnnn2CC1 [PENTYLENETETRAZOL] | 42 | – | – | – | – | – | – | 418 | – | – | – | – | – | – | – | – | –
3 | COc1ccc(/C=N/NC(=O)Nc2nc3c(ccc4ccccc43)s2)cc1 | – | Non-toxic | inactive | inactive | – | inactive | Non-toxic | – | Toxic | – | – | – | – | – | – | – | –
4 | CCC1(c2ccccc2)C(=O)NC(=O)NC1=O [PHENOBARBITAL] | – | – | – | – | 30 | – | – | – | – | 100 | 30 | 30 | 100 | 300 | – | – | –
5 | O=C(N/N=C/c1ccccc1Cl)Nc1nc2c(ccc3ccccc32)s1 | – | Non-toxic | inactive | – | – | – | – | – | – | – | 300 | 300 | 300 | – | inactive | – | –
6 | COc1cc(/C=N/NC(=O)Nc2nc3c(ccc4ccccc43)s2)ccc1O | – | – | – | – | 300 | – | – | – | – | 300 | 300 | 300 | 300 | 100 | – | – | –
7 | O=C1NC(=O)C(c2ccccc2)(c2ccccc2)N1 [PHENYTOIN] | – | – | – | – | – | inactive | – | – | – | 30 | 30 | – | 100 | 100 | inactive | – | –
8 | COc1cc(/C=N/NC(=O)Nc2nc3c(ccc4ccccc43)s2)cc(OC)c1 | – | Non-toxic | inactive | inactive | – | inactive | Non-toxic | – | Toxic | – | – | – | – | – | – | – | –
9 | O=C(N/N=C/c1ccccc1O)Nc1nc2c(ccc3ccccc32)s1 | – | – | – | inactive | 300 | – | – | – | – | 100 | – | 300 | 100 | 100 | – | – | –
10 | O=C(N/N=C/c1ccccc1)Nc1nc2c(ccc3ccccc32)s1 | – | – | – | inactive | 300 | – | – | – | – | 300 | – | 300 | 100 | 300 | – | – | –
11 | CN(C)c1ccc(/C=N/NC(=O)Nc2nc3c(ccc4ccccc43)s2)cc1 | – | – | inactive | inactive | 300 | – | – | – | – | – | – | 300 | 300 | 300 | – | – | –
12 | O=C(N/N=C/c1ccccc1[N+](=O)[O-])Nc1nc2c(ccc3ccccc32)s1 | – | – | inactive | inactive | 300 | – | Non-toxic | – | – | – | – | 300 | – | 100 | – | – | –
13 | O=C(N/N=C/c1ccc(O)cc1)Nc1nc2c(ccc3ccccc32)s1 | – | Non-toxic | inactive | inactive | – | inactive | Non-toxic | – | Toxic | – | – | – | – | – | – | – | –
14 | O=C(N/N=C/c1ccc(Br)cc1)Nc1nc2c(ccc3ccccc32)s1 | 60 | – | – | – | 100 | – | – | 292 | – | 100 | 100 | 100 | 100 | 300 | – | Active | Non-toxic
15 | O=C(N/N=C1\C(=O)Nc2ccccc21)Nc1nc2c(ccc3ccccc32)s1 | – | – | inactive | – | 300 | inactive | – | – | – | – | 300 | – | 100 | 300 | – | – | –
16 | C/C(=N\NC(=O)Nc1nc2c(ccc3ccccc32)s1)c1ccccc1 | – | Non-toxic | inactive | inactive | 300 | – | – | – | – | – | – | 300 | 100 | – | – | – | –
17 | NC(=O)N1c2ccccc2C=Cc2ccccc21 [CARBAMAZEPINE] | – | – | – | – | 100 | – | – | – | – | 30 | 100 | 300 | 100 | 300 | – | – | –
18 | O=C(N/N=C/c1ccc(F)cc1)Nc1nc2c(ccc3ccccc32)s1 | 57 | – | – | – | 100 | – | – | 278 | – | 300 | 300 | 100 | 300 | 300 | – | Active | Non-toxic
19 | COc1cc(/C=N/NC(=O)Nc2nc3c(ccc4ccccc43)s2)cc(OC)c1OC | – | – | – | – | – | – | – | – | – | 300 | 300 | 300 | 100 | 100 | inactive | – | –
